Activity calls are given as the source filed them. The calls are words filed in the database; no cut-off is given here.
Assays:
[1] = system: Rattus norvegicus; assay: Antihepatotoxic activity against CCl4-induced liver damage in rat assessed as decrease in serum SGOT level at 10 mg/kg, po by calorimetric assay (reference value: 74.52 +/- 0.695 IU/L); format: functional
[2] = system: Rattus norvegicus; assay: Antihepatotoxic activity against CCl4-induced liver damage in rat assessed as increase in total protein level at 10 mg/kg, po (reference value: 3.54 +/- 0.67 g/dl); format: functional
[3] = system: Rattus norvegicus; assay: Antihepatotoxic effect against CCl4-induced liver damage in rat assessed as appearance of normal parenchyma at 10 mg/kg, po by microscopic examination-based histopathological analysis; format: functional, organism-based; design: dose 10 mg/kg
Method in brief: (§1)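 Livers taken from Wistar rats (n = 5 per group) dosed with CCl4 1.5 ml/kg p.o. plus agents at 10 mg/kg p.o.; silymarin reference and normal controls included. Liver sections examined microscopically and scored descriptively for necrosis, inflammation, sinusoidal dilatation, central vein appearance, cytoplasmic staining, parenchyma and vascular change.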

[4] = system: Rattus norvegicus; assay: Antihepatotoxic activity against CCl4-induced liver damage in rat assessed as decrease in ALP level at 10 mg/kg, po after 1 hr by photoelectric reading analysis (reference value: 66.157 +/- 2.886 KA); format: functional
[5] = system: Rattus norvegicus; assay: Antihepatotoxic effect against CCl4-induced liver damage in rat assessed as appearance of sinusoidal dilution in centrizonal area at 10 mg/kg, po by microscopic examination-based histopathological analysis; format: functional, organism-based; design: dose 10 mg/kg; method in brief: as §1
[6] = system: Rattus norvegicus; assay: Antihepatotoxic activity against CCl4-induced liver damage in rat assessed as decrease in serum SGPT level at 10 mg/kg, po by calorimetric assay (reference value: 85.27 +/- 2.05 IU/L); format: functional
[7] = system: Rattus norvegicus; assay: Antihepatotoxic effect against CCl4-induced liver damage in rat assessed as appearance of moderate sinusoidal dilution around central vein at 10 mg/kg, po by microscopic examination-based histopathological analysis; format: functional, organism-based; design: dose 10 mg/kg; method in brief: as §1
[8] = system: Rattus norvegicus; assay: Antihepatotoxic effect against CCl4-induced liver damage in rat assessed as fine vascular changes in hepatocytes at 10 mg/kg, po by microscopic examination-based histopathological analysis; format: functional, organism-based; design: dose 10 mg/kg; conditions: Hepatocyte; method in brief: as §1
[9] = system: Rattus norvegicus; assay: Antihepatotoxic effect against CCl4-induced liver damage in rat assessed as appearance of clear central vein at 10 mg/kg, po by microscopic examination-based histopathological analysis; format: functional, organism-based; design: dose 10 mg/kg; method in brief: as §1
[10] = system: Rattus norvegicus; assay: Antihepatotoxic effect against CCl4-induced liver damage in rat assessed as appearance of little dilution at 10 mg/kg, po by microscopic examination-based histopathological analysis; format: functional, organism-based; design: dose 10 mg/kg; method in brief: as §1
[11] = system: Rattus norvegicus; assay: Antihepatotoxic effect against CCl4-induced liver damage in rat assessed as appearance of visible central vein at 10 mg/kg, po by microscopic examination-based histopathological analysis; format: functional, organism-based; design: dose 10 mg/kg; method in brief: as §1
[12] = system: Rattus norvegicus; assay: Antihepatotoxic effect against CCl4-induced liver damage in rat assessed as appearance of mild dilution of sinusoidal spaces at 10 mg/kg, po by microscopic examination-based histopathological analysis; format: functional, organism-based; design: dose 10 mg/kg; conditions: Sinusoidal space; method in brief: as §1
[13] = system: Rattus norvegicus; assay: Antihepatotoxic effect against CCl4-induced liver damage in rat assessed as appearance of uniformly stained cytoplasm at 10 mg/kg, po by microscopic examination-based histopathological analysis; format: functional, organism-based; design: dose 10 mg/kg; method in brief: as §1
[14] = system: Rattus norvegicus; assay: Antihepatotoxic effect against CCl4-induced liver damage in rat assessed as absence of necrosis at 10 mg/kg, po by microscopic examination-based histopathological analysis; format: functional, organism-based; design: dose 10 mg/kg; method in brief: as §1
[15] = system: Rattus norvegicus; assay: Antihepatotoxic effect against CCl4-induced liver damage in rat assessed as appearance of moderate sinusoidal dilution at 10 mg/kg, po by microscopic examination-based histopathological analysis; format: functional, organism-based; design: dose 10 mg/kg; method in brief: as §1

Molecule: COc1ccc(C2=NNC(c3ccc4c(c3)OCCO4)C2)cc1OC (stereo not drawn)
- Activity [1]: 58.85 IU/L
- Activity [2]: 3.82 g/dL
- Activity [3]: Active
- Activity [4]: 49.48 KA
- Activity [5]: Active
- Activity [6]: 64.95 IU/L

Molecule: c1ccc(C2=NNC(c3ccc4c(c3)OCCO4)C2)cc1 (stereo not drawn)
- Activity [1]: 62.85 IU/L
- Activity [7]: Active
- Activity [2]: 4.04 g/dL
- Activity [8]: Active
- Activity [4]: 53.14 KA
- Activity [6]: 65 IU/L

Molecule: Cc1cccc(C2=NNC(c3ccc4c(c3)OCCO4)C2)c1 (stereo not drawn)
- Activity [9]: Active
- Activity [1]: 64.85 IU/L
- Activity [10]: Active
- Activity [2]: 3.98 g/dL
- Activity [4]: 55.74 KA
- Activity [6]: 64.13 IU/L

Molecule: SILYMARIN
- Activity [1]: 56.2 IU/L
- Activity [11]: Active
- Activity [2]: 4.2 g/dL
- Activity [12]: Active
- Activity [13]: Active
- Activity [14]: Active
- Activity [4]: 48.6 KA
- Activity [6]: 61.3 IU/L

Molecule: Clc1ccc(C2=NNC(c3ccc4c(c3)OCCO4)C2)cc1 (stereo not drawn)
- Activity [1]: 63.42 IU/L
- Activity [7]: Active
- Activity [2]: 3.91 g/dL
- Activity [8]: Active
- Activity [4]: 46.06 KA
- Activity [6]: 65.81 IU/L

Molecule: Oc1ccc(C2=NNC(c3ccc4c(c3)OCCO4)C2)c(O)c1 (stereo not drawn)
- Activity [1]: 58.57 IU/L
- Activity [2]: 3.82 g/dL
- Activity [15]: Active
- Activity [3]: Active
- Activity [4]: 58.22 KA
- Activity [6]: 62.09 IU/L
